What all share (assay type): functional, cell-based
Assay [1] deals with BaF3. Nature of the assay: Antiproliferative activity against Lck transformed mouse BaF3 cells after 48 hrs by luciferase assay. The conditions noted are these: BaF3, 48 h. Summed up:
(§1)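 BaF3 cells transformed with the named kinase, 25,000 cells per well, exposed to serial inhibitor dilutions or DMSO for 48 h. Luciferase expression, read by Bright-Glo luminescence, served as the measure of proliferation/survival.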

In assay [2] the test system is Jurkat. Nature of the assay: Inhibition of ant-CD3+CD28 antibodies induced IL2 promoter activity in human Jurkat cells after 5 hrs. In outline: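 Wells coated with anti-mouse IgG in sodium bicarbonate buffer, then loaded with OKT3 (mouse anti-human CD3) and mouse anti-human CD28 antibodies, then washed. Jurkat cells carrying IL-2 promoter-driven luciferase, 100,000 per well, incubated 5 h on the bound antibodies. Luciferase read-out by Bright-Glo.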

For assay [3], the system named is Jurkat. Description: Inhibition of phorbol myristate acetate and ionomycin induced IL2 promoter activity in human Jurkat cells after 5 hrs. In outline:
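Jurkat IL-2 promoter-luciferase cells, 50,000 per well, stimulated with PMA plus ionomycin, added as an equal volume of solution containing PMA at 40 ng/mL (concentration before mixing). IL-2 promoter activity read as luciferase signal by Bright-Glo.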

For assay [4], the system named is BaF3. Nature of the assay: Antiproliferative activity against Lyn transformed mouse BaF3 cells. Summed up:
as §1

Assay [5] deals with BaF3. Description: Antiproliferative activity against InsR transformed mouse BaF3 cells. In outline:
as §1

Assay [6] deals with BaF3. Description: Antiproliferative activity against FLT3 transformed mouse BaF3 cells. In outline: as §1
For assay [7], the system named is BaF3. Description: Antiproliferative activity against FGFR3 transformed mouse BaF3 cells. Summed up: as §1
The test system of assay [8] is BaF3. Description: Antiproliferative activity against JAK3 transformed mouse BaF3 cells. Summed up: as §1
In assay [9] the test system is BaF3. Description: Antiproliferative activity against Sky transformed mouse BaF3 cells. In outline:
as §1

The subject of assay [10] is BaF3. Nature of the assay: Antiproliferative activity against KDR transformed mouse BaF3 cells. Summed up:
as §1

Assay [11] deals with BaF3. Nature of the assay: Antiproliferative activity against Src transformed mouse BaF3 cells. In outline: as §1
The subject of assay [12] is BaF3. Description: Antiproliferative activity against Alk transformed mouse BaF3 cells. Summed up: as §1

Molecules are shown by their SMILES. pIC50: −log10 of the molar value.

By pIC50 is commonly meant −log10 of the IC50, conventionally taken in molar units. A higher pIC50 goes with a low IC50. With `CCNC(=O)Nc1nc2ccc(C(=O)Nc3cc(C(=O)Nc4cccc(C(F)(F)F)c4)ccc3C)cc2s1`, the pIC50 in [1] was 6.93.

`Cc1ccc(C(=O)Nc2cccc(C(F)(F)F)c2)cc1NC(=O)c1ccc2nc(NC(=O)NC3CCCC3)sc2c1` gave a pIC50 in assay [1] of 6.86.

As for `Cc1ccc(NC(=O)c2cccc(C(F)(F)F)c2)cc1NC(=O)c1ccc2nc(N(C)C(=O)OC(C)(C)C)sc2c1`, the pIC50 in [1] is 6.02.

For the molecule `Cc1ccc(NC(=O)c2cccc(C(F)(F)F)c2)cc1NC(=O)c1ccc2nc(NC(=O)OC(C)(C)C)sc2c1`, in [1], the pIC50 is 7.44.

In the case of `COC(=O)Nc1nc2ccc(C(=O)Nc3cc(NC(=O)c4cccc(C(F)(F)F)c4)ccc3C)cc2s1`, the results for the pIC50 in [2], in [3] and in assay [1] were 7.44, 6.07 and 7.52, respectively.

With `Cc1ccc(NC(=O)c2cccc(C(F)(F)F)c2)cc1NC(=O)c1ccc2nc(NC(=O)NC3CCCC3)sc2c1`, the pIC50 is 7.21 in assay [2], 6.09 in [3] and 7.80 in assay [1].

In assay [1], `Cc1ccc(NC(=O)c2cccc(C(F)(F)F)c2)cc1NC(=O)c1ccc2nc(NCCN3CCN(C)CC3)sc2c1` had a pIC50 of 7.24.

`COc1ccc(OC(=O)Nc2nc3ccc(C(=O)Nc4cc(NC(=O)c5cccc(C(F)(F)F)c5)ccc4C)cc3s2)cc1` showed a pIC50 in assay [1] of 6.88.

Consider `CCNC(=O)Nc1nc2ccc(C(=O)Nc3cc(NC(=O)c4cccc(C(F)(F)F)c4)ccc3C)cc2s1`, for which the pIC50 in assay [2] was 7.36; in assay [3], 6.43; in assay [1], 7.80.

On to `Cc1ccc(NC(=O)c2cccc(C(F)(F)F)c2)cc1NC(=O)c1ccc2nc(NC(=O)Nc3cccnc3)sc2c1`, for which the pIC50 in assay [1] was 6.90.

`CCNC(=O)Nc1nc2ccc(C(=O)Nc3cc(NC(=O)c4cccc(OC)c4)ccc3C)cc2s1`: the pIC50 in [1] is 6.80.

In the case of `Cc1ccc(NC(=O)c2cccc(C(F)(F)F)c2)cc1NC(=O)c1ccc2nc(NCCCN3CCOCC3)sc2c1`, the pIC50 in [1] is 7.11.

`CCNC(=O)Nc1nc2ccc(C(=O)Nc3cc(NC(=O)c4ccc(Cl)c(C(F)(F)F)c4)ccc3C)cc2s1` had a pIC50 in [1] of 7.30.

The molecule `Cc1ccc(NC(=O)c2cccc(C(F)(F)F)c2)cc1NC(=O)c1ccc2nc(NCCCN(C)C)sc2c1` gave a pIC50 in [1] of 7.09.

For `Cc1cc(Nc2nc3ccc(C(=O)Nc4cc(NC(=O)c5cccc(C(F)(F)F)c5)ccc4C)cc3s2)no1`, the pIC50 in [1] was 8.10.

`CCNC(=O)Nc1nc2ccc(C(=O)Nc3cc(NC(=O)c4cccc(Cl)c4)ccc3C)cc2s1` showed a pIC50 in assay [1] of 6.98.

As to `CCNC(=O)Nc1nc2ccc(C(=O)Nc3cc(NC(=O)c4ccnc(C(C)(C)C)c4)ccc3C)cc2s1`, the pIC50 in assay [1] is 8.05.

The molecule `CCNC(=O)Nc1nc2ccc(C(=O)Nc3cc(NC(=O)c4cc(-n5cnc(C)c5)cc(C(F)(F)F)c4)ccc3C)cc2s1` showed a negative-log IC50 (pIC50) in assay [1] of 7.82.

With `CCNC(=O)Nc1nc2ccc(C(=O)Nc3cc(NC(=O)c4cc(N5CCN(C)CC5)cc(C(F)(F)F)c4)ccc3C)cc2s1`, in assay [1], the pIC50 is 7.72.

In assay [1], `Cc1cc(Nc2nc3ccc(C(=O)Nc4cc(NC(=O)c5cccc(C(F)(F)F)c5)ccc4C)cc3s2)nc(C)n1` had a pIC50 of 9.22.

For the molecule `CNC(=O)Nc1nc2ccc(C(=O)Nc3cc(NC(=O)c4cccc(C(F)(F)F)c4)ccc3C)cc2s1`, the pIC50 in assay [4] was 7.03; in assay [5], 5.89; in [6], 5.50; in assay [7], 5.70; in assay [1], 7.68; in assay [8], 5.30. In addition, the pIC50 is 5.96 in assay [9], 5.79 in [10], 6.52 in assay [11] and 5.79 in [12].

`Cc1cc(Br)c(NC(=O)c2cccc(C(F)(F)F)c2)cc1NC(=O)c1ccc2nc(NCCN3CCOCC3)sc2c1` gave a pIC50 in [1] of 5.68.

For the molecule `COCCOC(=O)Nc1nc2ccc(C(=O)Nc3cc(NC(=O)c4cccc(C(F)(F)F)c4)ccc3C)cc2s1`, the pIC50 was 7.92 in assay [2], 6.36 in assay [3] and 8.10 in assay [1].

With `Cc1ccc(NC(=O)c2cccc(C(F)(F)F)c2)cc1NC(=O)c1ccc2nc(NC(=O)OC(C)C)sc2c1`, the pIC50 was 6.57 in [4]; 4.87 in assay [5]; < 5.00 in [6]; 4.90 in [7]; 7.52 in [1]; < 5.00 in assay [8]. Further, the pIC50 in assay [9] is 5.61; in [10] it was 5.48; in [11], 6.29; in [12], 5.21.

`CCNC(=O)Nc1nc2ccc(C(=O)Nc3cc(NC(=O)c4cc(F)cc(C(F)(F)F)c4)ccc3C)cc2s1` gave a pIC50 in assay [1] of 8.15.

The molecule `CCNC(=O)Nc1nc2ccc(C(=O)Nc3cc(NC(=O)c4cccc(C)c4)ccc3C)cc2s1` showed a pIC50 in [1] of 6.95.

In the case of `Cc1ccnc(Nc2nc3ccc(C(=O)Nc4cc(NC(=O)c5cccc(C(F)(F)F)c5)ccc4C)cc3s2)c1`, in assay [1], the pIC50 is 7.80.

Molecule `Cc1ccc(NC(=O)c2cccc(C(F)(F)F)c2)cc1NC(=O)c1ccc2nc(Nc3cnccn3)sc2c1` had a negative-log IC50 (pIC50) in assay [1] of 8.40.

Take `CCNC(=O)N(C)c1nc2ccc(C(=O)Nc3cc(NC(=O)c4cccc(C(F)(F)F)c4)ccc3C)cc2s1`: the pIC50 in [1] is < 5.00.

`Cc1ccc(NC(=O)c2cccc(C(F)(F)F)c2)cc1NC(=O)c1ccc2nc(N)sc2c1` had a pIC50 in assay [1] of 6.77.

The molecule `Cc1ccc(NC(=O)c2cccc(C(F)(F)F)c2)cc1NC(=O)c1ccc2nc(NC(=O)Oc3ccccc3)sc2c1` showed a pIC50 in [1] of 6.95.

`Cc1ccc(NC(=O)c2cccc(C(F)(F)F)c2)cc1NC(=O)c1ccc2nc(NC(=O)Nc3ccccc3)sc2c1`: in [1], the pIC50 was 7.03.

In turn, `CCNC(=O)Nc1nc2ccc(C(=O)Nc3cc(NC(=O)c4ccc(C(C)(C)C)s4)ccc3C)cc2s1` gave a pIC50 in assay [1] of 7.92.

In assay [1], `Cc1cc(C)nc(Nc2nc3ccc(C(=O)Nc4cc(NC(=O)c5cccc(C(F)(F)F)c5)ccc4C)cc3s2)n1` had a pIC50 of 7.28.

Values taken from ChEMBL document CHEMBL1143924, “Discovery of 2-amino-6-carboxamidobenzothiazoles as potent Lck inhibitors” (Bioorg Med Chem Lett, 2008).
